Hits are enriched below; roughly 1.1% of the tested compounds scored in any of these assays.
Yeast tox: Compounds toxic to wild-type S. cerevisiae growth | A595 turbidity, 16 h | growth inhibition, % at 25 µM (by protocol) | 0.3% of 30,000 active;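 active = mutant and wild-type yeast strains alike exhibit over 30% growth inhibition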;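 note: 0% = untreated cell controls and 100% = YPD media blanks without cells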
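System – wild-type and eIF2Bepsilon-R284H mutant S. cerevisiae, screened separately · Measured by – absorbance at 595 nm (turbidity) · Timing – 16 h compound exposure during growth at 30 °C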
Yeast eIF2B: modulators of yeast eIF2B activity; S. cerevisiae eIF2B-epsilon R284H, GCN4-lacZ luminescence; inhibition, % at 25 µM (by protocol); 0.91% of 27,000 active; AID 688;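 active = mutant luminescence inhibited past about 50% while wild type luminescence and mutant growth stay under set limits, limit read from the data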
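material = yeast eIF2B-epsilon R284H mutant carrying GCN4–beta-galactosidase fusion | schedule = 16 h growth with compound at 30 °C, 90 min Beta-Glo step | measured by = luminescence and A595 | compound dosing = one concentration, 25 µM, 0.25% DMSO | read-out basis = % inhibition of reporter signal and growth versus controls | buffer or medium = YPD medium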
Active calls of the source: *; . = not tested or not shown.

SMILES	Yeast tox	Yeast eIF2B
COC(=O)C1(Cc2ccccc2)NC(c2ccccc2C)C2C(=O)N(c3ccc4c(c3)OCO4)C(=O)C21 (stereo unspecified)	-18.1	21.8
CCOc1ccc(C=O)cc1CN1CCCCC1	16.9	.
Cc1nc(N)c(C#N)c(-c2ccccc2)c1C	17.3	20.6
O=C1CC(O)(C(F)F)Oc2ccc3ccccc3c21 (stereo unspecified)	15.6	52.7*
CCCCCCCCCCn1c2c(c(=N)c3c1CCC3)CCC2	78.9*	.
COc1ccccc1NC(=O)CSc1nc(O)cc(=O)n1C	-21.1	53.2*
C=CCn1c(SCC(=O)OCC)nc2cc(C(=O)NCc3ccco3)ccc2c1=O	16.9	.
CCn1c(SCc2cccc(C)c2)nnc1-c1ccc(C)cc1	4.1	16.5
CN1CCN(c2nc(-c3ccccc3)cc(C(F)(F)F)n2)CC1	-11.7	29.9
CC(=O)c1cccc(-n2nnnc2SCC(=O)Nc2cccc(NC(=O)c3ccco3)c2)c1	6.9	61.4*
CCn1c(=O)cc(OCC(=O)N(C)C2CCCCC2)c2ccccc21	20.5	22.5
CCOC(=O)c1c(NC=O)sc2c1CCC2	8.6	7.7
Cc1nn(Cc2cccc(C(=O)NCC(C)C)c2)c(C)c1Br	-17.2	10.1
CCS(=O)(=O)N1CCC(C(=O)NCc2ccc(F)cc2Cl)CC1	0.6	-35.2
CC1=CC(=O)C=C(C)C1=NOC(=O)c1cccc([N+](=O)[O-])c1	1.9	17.7
COc1ccc(NC(=O)CCNC(=O)Cn2cnc3ccccc3c2=O)c(OC)c1	-4.1	-11.2
COC(=O)c1cn(CCOc2ccccc2OC)c2ccccc12	.	7.1
Cc1ccc(O)c(-c2cc(-c3cccc(F)c3)n[nH]2)c1	51.4*	.
CCOC(=O)C1=C(N)N2C(=O)C(C)SC2=C(C(=O)OCC)C1c1ccccc1 (stereo unspecified)	-20.6	49.6
COc1ccc(CNc2cc(C)nc3ncnn23)c(OC)c1	7.9	16.6
Cc1cc(S(=O)(=O)NC(C)C)ccc1OCC(=O)N1CCOCC1	18.1	19.2
CCC(Sc1nc2ccccc2c2nc3ccccc3n12)C(=O)NCc1ccco1 (stereo unspecified)	-33.5	2.9
CC1(C)CC(=O)c2cc(OCC(=O)NCCN3CCOCC3)ccc2O1	-4.2	16.8
CCOC(=O)CSc1nnc2n(C3CCCCC3)c(=O)c3c4c(sc3n12)CCCC4	-2.5	11.5
O=C(NCc1ccncc1)c1ccc(Cl)c(S(=O)(=O)N2CCOCC2)c1	.	19.2
SMILES	Yeast tox	Yeast eIF2B
Cc1cc2n(c(=O)c1C#N)CCCN2c1cccc(Cl)c1	-3.2	44.7
CCCOC(=O)c1ccc(Oc2cn[nH]c2-c2ccc(OC)cc2O)cc1	60.0*	29.0
CCc1nnc(N2C(=O)c3cccc4cccc(c34)C2=O)s1	13.8	7.0
CCCCSc1nnc(CCCCCNC(=O)OC(C)(C)C)o1	13.3	18.8
CN(c1ccccc1)c1nc(-n2ccnc2)nc(-n2ccnc2)n1	-1.9	27.6
Cc1ccc(-c2cc(C(=O)Nc3c(C)n(C)n(-c4ccccc4)c3=O)[nH]n2)c(O)c1	-14.1	.
CCCCN1C(=O)CN(CCc2ccccc2)C(=O)C1c1ccc(OC)cc1 (stereo unspecified)	1.3	58.0*
Cc1cc(NCc2ccc(F)cc2Cl)n2nnnc2n1	16.2	64.1*
CCOc1ccc(-c2[nH]ncc2Oc2ccccc2OC)c(O)c1	32.5	8.2
CC1(C)Cc2c(c(=S)nc(-c3ccccc3)n2CCOCCO)CO1	-6.9	51.4*
COc1cc(/C=C2\C(=O)N(CCC#N)N=C2C)c(Br)cc1OC(C)C	-16.8	53.0*
CCC(=O)NCCSc1c[nH]c2ccccc12	21.7	61.5*
CS(=O)(=O)NCCOc1ccc(S(=O)(=O)N2CCCc3ccccc32)cc1	-4.5	-13.9
COc1ccc(-c2cc(-c3ccccc3O)[nH]n2)cc1OC	5.0	17.4
Cc1ccc(-c2cc(-c3cccc(F)c3)n[nH]2)c(O)c1	30.0*	.
Cc1cc(=O)oc2ccc(OCC(=O)N3CCc4ccccc43)cc12	5.5	50.1*
CCCC1CC(C)(c2csc(Nc3ccc(OCC)cc3)n2)OC1=O (stereo unspecified)	-2.3	54.0*
CCN(CC)c1ccc(C2NCC(c3ccc([N+](=O)[O-])cc3)O2)cc1 (stereo unspecified)	.	-1.6
CC(C)c1nnc(NC(=O)CSc2ccccc2)s1	28.1	.
COc1cc(C(=O)Nc2sc(C(=O)N3CCOCC3)c(C)c2C#N)cc(OC)c1OC	-7.8	16.4
O=c1ccc(Cl)cn1Cc1ccccc1F	12.1	-18.9
Cc1ccc(-c2nc(=S)c3c(n2CCN2CCOCC2)CC(C)(C)OC3)cc1	-12.4	.
CCOc1ccc(-n2nc(C(=O)N3CCN(CC)CC3)c3ccccc3c2=O)cc1	-21.4	-18.4
CC(=O)Nc1cc(C(F)(F)F)ccc1OCCOc1ccccc1	-5.6	55.1*
Cc1c(C(=O)N2CCCCC2)nnn1-c1nonc1N	0.0	19.0
SMILES	Yeast tox	Yeast eIF2B
CCCCSc1nc2sc3c(c2c(=O)[nH]1)CCC3	-20.4	15.8
CC(C)(C)CC(=O)NCc1ccc(F)cc1	15.8	.
CCOC(=O)c1nn(-c2cccc(Cl)c2)c2nc(CC(C)C)c(C#N)c(=O)n12	0.9	50.2*
COC(=O)c1ccc(C(=O)OC)c(NC(=O)CSc2nc(-c3ccco3)cc(C(F)(F)F)n2)c1	0.0	17.9
O=C(OCC1COc2ccccc2O1)c1c(F)cccc1F (stereo unspecified)	10.6	13.0
CCNC(=O)CC1C(=O)N(c2ccccc2)C(=O)N1CCc1ccc(OC)cc1 (stereo unspecified)	5.1	14.4
Cc1cc(C)c(S(=O)(=O)N2CCC(C(=O)NCc3ccc(Cl)cc3Cl)CC2)c(C)c1	82.3*	.
Cc1nc(N2CCN(C(=O)c3ccco3)CC2)c2c3c(sc2n1)CCCC3	7.9	52.6*
CCOc1ccc(NC(=O)CC2CC(C)(C)OC2=O)cc1 (stereo unspecified)	3.3	6.3
CC1(C)CC(=O)c2cc(OCC(=O)NCCCN3CCN(c4ccccc4F)CC3)ccc2O1	-17.4	51.5*
Cc1ccc(CSCCNC(=O)CN2C(=O)c3ccccc3S2(=O)=O)cc1	-6.1	-3.6
Cc1ccc(N(C(=O)CNC(=O)c2ccco2)C(C(=O)NCC2CCCO2)c2ccccc2)cc1 (stereo unspecified)	5.6	11.8
COc1ccc(C2(O)CCN(Cc3nnnn3Cc3ccc(C)cc3)CC2)cc1	10.9	-5.9
COC(=O)c1nn2c(C(F)(F)F)cc(-c3ccc(Br)o3)nc2c1Br	-31.1	54.1*
C=CCSc1ncccc1C(=O)NCc1ccccc1	-11.1	-10.9
COc1ccc2[nH]c(=O)c(CN(Cc3nnnn3Cc3ccccc3)CC3CCCO3)cc2c1 (stereo unspecified)	0.3	-7.2
CCC(=O)N(Cc1cc(=O)[nH]c2ccccc12)c1cccc(C)c1	-20.3	51.2*
Cc1c(C(=O)N2CCCC2)sc(NC(=O)c2ccc(Cl)cc2)c1C#N	7.5	71.4*
COCC(=O)N(C)C1(c2nnnn2CCOC(=O)Nc2cccc3ccccc23)CCCC1	4.5	.
C=CCOc1ccc(C2NC(=O)NC(C)=C2C(=O)OC)cc1 (stereo unspecified)	9.1	11.2
O=C(Nc1ccccn1)c1cc2ccccc2o1	.	56.6*
O=C(CCc1ccccc1)Nc1c(F)cccc1F	10.3	34.2
CC1=C(C#N)c2nc(N)c(C#N)c(C)c2/C1=C\c1ccccc1	53.2*	36.1
